Dynein transport = inhibitors of GR-EGFP nuclear translocation, primary screen, dynein cargo transport inhibitor project, imaging, high-content, 3617.4 mouse cells | z-score, hits read low | hit rate 0.47% among 220,000 | test concentration mostly 20 µM; stimulated with dexamethasone, 1 µM; hits give low values;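 active = plate z-score of nuclear minus cytoplasmic receptor signal below a set negative limit, without overly bright fluorescence or cell loss, cut at about -3.5 in these data, passing the limit was not always enough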;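 note: z-score of nuclear minus cytoplasmic ring GR-EGFP intensity difference per well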
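Buffer or medium: tet-free medium with charcoal-stripped serum / Also added: dexamethasone agonist, 1.0 µM final, for 30 min / Timing: induction 48 h, compound 1 h, agonist 30 min / Measured by: high-content fluorescence imaging after fixation / Read-out: nuclear-to-cytoplasmic GR-EGFP distribution per well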
Mdm2-MdmX inh = inhibitors of human Mdm2-MdmX association, primary screen, cell-based, luminescence, split luciferase, SaOS-2, uHTS. inhibition, % at 8 µM. SaOS-2 split-luciferase Mdm2/MdmX complementation. Protein Mdm4 (Homo sapiens) + E3 ubiquitin-protein ligase Mdm2 (Homo sapiens), …. hit rate 3% among 330,000. AID 485346, 2010;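 active = inhibition of at least 50% at 8 µM in the primary screen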
XBP1 UPR activ = activators of adaptive XBP1 UPR arm, primary screen, cell-based, CHO-XBP1 luciferase reporter, luminescence, uHTS; AID 463104, 2010; hit rate 0.33% among 330,000; activation, % at 20 µM; IRE1-XBP1 UPR activation; percent of tunicamycin response, DMSO as zero;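 active = versus positive control, 20 µM dose yields 30% or more activation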
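Assay system: IRE1-XBP1 luciferase reporter CHO line. Input: 1000 cells/well. Buffer or medium: F12 with 10% serum. Doses: 20 µM, 1% DMSO. Times: overnight seeding at 37 °C, 6 h compound treatment at 37 °C. Technique: Steady-Glo luciferase glow luminescence, 10 min after reagent addition.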
CHOP UPR activ = activators of apoptotic CHOP UPR arm, primary screen, cell-based, CHO-CHOP luciferase reporter, luminescence, uHTS; UPR activation; percent of tunicamycin response over DMSO baseline; activation, % at 10 µM; hit rate 0.34% among 330,000; AID 449763, 2010;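 active = at 10 µM dose, activation of 40% or more, normalized to positive control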
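measured by = luciferase luminescence | assay system = CHO-CHOP cells, stable luciferase reporter of PERK-eIF2a-CHOP signalling | amount = 500 reporter cells seeded per well | timing = 6 h compound exposure at 37 °C after overnight seeding | controls = positive tunicamycin 10 µg/mL, negative DMSO alone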
B2AR ag = beta2AR agonists driving receptor internalization, primary screen, cell-based, FAP fluorogen, flow cytometry; Am2.2-beta2AR cells; response, % (test concentration not listed); hit rate 0.43% among 340,000; Beta-2 adrenergic receptor (Homo sapiens), P07550;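 active = response above a set limit, near 3 SD of response in nonfluorescent compounds, cut at about 42% in these data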
MDM2 E3 inh = MDM2-luciferase reporter signal enhancers, primary screen, MDM2 E3 ligase inhibitor project, cell-based, luminescence, 1536-well; signal enhancement, % at 5 µM; hit rate 0.11% among 210,000; cell-based MDM2 ubiquitination luciferase reporter, 2 h; 0 = plate control, 100 = twice control, blank-subtracted;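 active = signal enhancement of 30% or more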;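 note: luminescence tracks abundance of the self-degrading MDM2-luciferase fusion protein; higher signal means inhibition of MDM2 E3 ligase activity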
Target sequence (Q00987 whole entry, looked up, the tested form may be a part): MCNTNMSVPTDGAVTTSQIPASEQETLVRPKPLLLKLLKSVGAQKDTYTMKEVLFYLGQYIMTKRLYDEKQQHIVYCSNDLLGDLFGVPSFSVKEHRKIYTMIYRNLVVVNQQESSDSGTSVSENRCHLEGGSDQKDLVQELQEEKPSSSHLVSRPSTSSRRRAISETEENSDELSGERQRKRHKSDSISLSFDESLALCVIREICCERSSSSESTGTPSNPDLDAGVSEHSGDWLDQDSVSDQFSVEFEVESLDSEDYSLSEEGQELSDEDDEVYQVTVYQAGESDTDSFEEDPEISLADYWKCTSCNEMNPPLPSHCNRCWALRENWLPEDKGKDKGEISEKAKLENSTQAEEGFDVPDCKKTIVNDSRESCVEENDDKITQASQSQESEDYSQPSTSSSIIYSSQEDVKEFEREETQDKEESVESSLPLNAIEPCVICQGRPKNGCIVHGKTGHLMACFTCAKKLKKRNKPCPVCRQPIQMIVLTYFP
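Material: stable MDM2–luciferase fusion reporter cells / Quantity: 2000 cells/well / Dosing: single 5 µM compound dose, 0.2% final DMSO / Buffer or medium: DMEM / Schedule: 4 h cell settling then 2 h compound exposure, 37 °C / Detection: luminescence with SteadyLite reagent, 15 min at room temperature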
Mdm2 MdmX conf = Mdm2-MdmX complex disruptors, retested hits, confirmation, luminescence, single concentration; shares compounds with Mdm2-MdmX inh; Mdm2-MdmX binding, luminescent assay; inhibition, % at 8 µM; hit rate 55% among 10,000; AID 489028, 2010; in the data active = inhibition above about 40%
FLuc counter = full-length luciferase signal inhibition, confirmation, counter-screen for Mdm2/MdmX interaction inhibitor project, cell-based, single concentration, SaOS-2 | shares compounds with Mdm2-MdmX inh | SaOS-2 full-length luciferase counterscreen, luminescence | inhibition, % at 8 µM | hit rate 77% among 6,200 | AID 504607, 2011;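 active = mean inhibition at 8 µM reaching about 37%, which flags the compound as non-specific, limit read from the data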;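 note: p53-null SaOS-2 cells with luciferase driven by a doxycycline-inducible promoter; compound on cells about two nights before reading with doxycycline added after day one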
Each line names hits and unclear results; the compound was inactive in the other large screens (follow-up assays come after a bar, where shown). Hits are enriched below; roughly 3.7% of the tested compounds scored in any of these assays.

CCOC(=O)N1CCN(c2ccncc2S(=O)(=O)N2CCCCC2)CC1	none (no result: Dynein transport, MDM2 E3 inh)
Oc1cccc2ccc(/C=C/c3ccccc3Br)nc12	none (no result: Dynein transport, MDM2 E3 inh)
COc1cc(N)c2ncsc2c1	none (no result: Dynein transport, Mdm2-MdmX inh, XBP1 UPR activ, CHOP UPR activ, MDM2 E3 inh)
Cn1ccsc1=NC(=O)c1ccc(S(C)(=O)=O)c([N+](=O)[O-])c1	Mdm2-MdmX inh 51 (no result: Dynein transport, MDM2 E3 inh) | Mdm2 MdmX conf inactive
O=C(c1ccccc1Cl)N1CCNCC1	none
COc1ccc(N2CCN(C(=O)c3cn(CC4CCCCC4)nn3)CC2)cc1	none (no result: Dynein transport, MDM2 E3 inh)
Cc1nc2sc3c(NCc4ccco4)ncnc3c2c2c1COC(C)(C)C2	Mdm2-MdmX inh 63 | Mdm2 MdmX conf 46 | FLuc counter 37
CCCCCCCNC(=O)C1(CC2CC(c3ccccc3)=NO2)CCNCC1 (centres undefined)	Mdm2-MdmX inh 54 (no result: Dynein transport, MDM2 E3 inh) | Mdm2 MdmX conf inactive
CCOC(=O)c1c(NC(=O)N/N=C/c2ccc(O)c(OC)c2)sc(C(C)=O)c1C	Mdm2-MdmX inh 68 (no result: B2AR ag, MDM2 E3 inh) | Mdm2 MdmX conf inactive
Cc1ccc(NS(=O)(=O)c2ccc(-c3cnc(C4CC4)o3)cc2)cc1	Mdm2-MdmX inh 53.1 (no result: Dynein transport, MDM2 E3 inh) | Mdm2 MdmX conf 50.6 | FLuc counter 49.6
CCN1CCc2c(OCc3ccc(C)cc3)cccc2C1=O	none
O=C(OCn1ncc(Cl)c(Cl)c1=O)c1ccc(C(F)(F)F)cc1	Mdm2-MdmX inh 72 | Mdm2 MdmX conf 74 | FLuc counter 53
COc1cccc(N2CCN(CC(=O)Nc3ccc(S(=O)(=O)N4CCCCCC4)cc3)CC2)c1	none (no result: Dynein transport, MDM2 E3 inh)
O=C(O)c1ccccc1OC(C(=O)Nc1cc(Cl)cc(Cl)c1)c1ccccc1 (centres undefined)	Mdm2-MdmX inh 76 (no result: Dynein transport, MDM2 E3 inh) | Mdm2 MdmX conf inactive
CC1CCCN(CCCNC(=O)c2ccc3c(c2)N(Cc2ccccc2F)C(=O)c2ccccc2S3(=O)=O)C1 (centres undefined)	Mdm2-MdmX inh 64.3 (no result: Dynein transport, MDM2 E3 inh) | Mdm2 MdmX conf inactive | FLuc counter 50.9
N#Cc1cc(Cl)c(N2CCOCC2)cc1C#N	none
Cc1ccc2nc(-c3cccc(SC4CCCCC4)c3)c(NCc3ccccc3)n2c1	none (no result: Dynein transport, MDM2 E3 inh)
COc1ccc(S(=O)(=O)N2CCOC2CNC(=O)C(=O)NCCN2CCOCC2)cc1C (centres undefined)	none (no result: Dynein transport, MDM2 E3 inh)
COc1cccc(/C=C2/Sc3ccc(C(=O)NCCN4CCCC4)cc3NC2=O)c1	Mdm2-MdmX inh 58.1 (no result: Dynein transport, MDM2 E3 inh) | Mdm2 MdmX conf inactive
CC(=O)Nc1nc(C)c(-c2csc(Nc3ccc(O)cc3)n2)s1	Mdm2-MdmX inh 66 | Mdm2 MdmX conf 68 | FLuc counter 44
COc1ccc(-c2cc3c(=O)n(CC(=O)NCc4ccccc4F)ncn3n2)cc1	Mdm2-MdmX inh 70 (no result: Dynein transport, MDM2 E3 inh) | Mdm2 MdmX conf inactive
Cc1cccc(NC(=O)C(C)Sc2nc3ccccc3c(=O)n2CCCN2CCOCC2)c1 (centres undefined)	Mdm2-MdmX inh 88.6 (no result: Dynein transport, MDM2 E3 inh) | Mdm2 MdmX conf 70.5 | FLuc counter 51.4
Fc1ccc(-n2nnnc2-c2cnc(-c3cccs3)nc2C(F)(F)F)cc1	Mdm2-MdmX inh 56 | Mdm2 MdmX conf 44 | FLuc counter 59
CC(C)C(Sc1nc(-c2ccccc2)cc(-c2ccccc2)c1C#N)C(=O)O (centres undefined)	none
CCc1ccc(OCC(O)CN2CCC(CN3C(=O)c4cccc5cccc(c45)C3=O)CC2)cc1 (centres undefined)	Mdm2-MdmX inh 77 | Mdm2 MdmX conf inactive | FLuc counter 61

Compound activity as filed in PubChem BioAssay.
